Results as given in ChEMBL document CHEMBL4190246, “Phytochemical Studies on Two Australian Anigozanthos Plant Species” (J Nat Prod, 2017).
Activity calls are given as the source filed them. The rule behind the calls is not given here.

Key:
Format in all cases: functional, organism-based
Acinetobacter baumannii [1] = assay: Antimicrobial activity against Acinetobacter baumannii ATCC 19606 at 32 ug/ml after 18 hrs; conditions: ATCC 19606 = CIP 70.34 = JCM 6841
How it was run: (§1)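 Single-concentration screen: samples from 10 mg/mL DMSO stocks, duplicate wells; overnight culture in cation-adjusted Mueller Hinton broth at 37 °C, added to 5 × 10^5 CFU/mL, final compound 32 μg/mL; 37 °C, 18 h. Growth read as absorbance at 600 nm; percent inhibition against media-only and untreated-cell controls on the same plate, significance by Z-score.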

Klebsiella pneumoniae = assay: Antimicrobial activity against Klebsiella pneumoniae ATCC 700603 at 32 ug/ml after 18 hrs; how it was run: as §1
Cryptococcus neoformans = assay: Antimicrobial activity against Cryptococcus neoformans ATCC 208821 at 32 ug/ml after 24 hrs by resazurin dye based assay
How it was run: (§2)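 Fungi grown 3 days on yeast extract–peptone dextrose agar at 30 °C, then diluted in yeast nitrogen base broth to 2.5 × 10^5 CFU/mL. Samples from 10 mg/mL DMSO stocks, duplicate wells, final 32 μg/mL; 35 °C, 24 h. Resazurin added (0.001% final), 2 h more at 35 °C, absorbance at 530 nm. Percent inhibition against on-plate controls; Z-scores.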

Pseudomonas aeruginosa = assay: Antimicrobial activity against Pseudomonas aeruginosa ATCC 27853 at 32 ug/ml after 18 hrs; how it was run: as §1
Candida albicans = assay: Antimicrobial activity against Candida albicans ATCC 90028 at 32 ug/ml after 24 hrs by resazurin dye based assay; how it was run: as §2
Staphylococcus aureus = assay: Antimicrobial activity against methicillin-resistant Staphylococcus aureus ATCC 43300 at 32 ug/ml after 18 hrs
How it was run: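 Single-concentration screen (COADD): samples dissolved in DMSO at 10 mg/mL stock, plated in duplicate; overnight culture in cation-adjusted Mueller Hinton broth at 37 °C added to 5 × 10^5 CFU/mL, final 32 μg/mL. Incubated 37 °C. Read-out absorbance 600 nm; percent growth inhibition versus media-only and untreated-cell controls on the same plate; significance by Z-score from sample wells.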

Escherichia coli = assay: Antimicrobial activity against Escherichia coli ATCC 25922 at 32 ug/ml after 18 hrs; how it was run: as §1
Acinetobacter baumannii [2] = assay: Antimicrobial activity against Acinetobacter baumannii ATCC 19606 at 52.4 uM after 18 hrs; conditions: ATCC 19606 = CIP 70.34 = JCM 6841; how it was run: as §1
Acinetobacter baumannii [3] = assay: Antimicrobial activity against Acinetobacter baumannii ATCC 19606 at 94.9 uM after 18 hrs; conditions: ATCC 19606 = CIP 70.34 = JCM 6841; how it was run: as §1
Acinetobacter baumannii [4] = assay: Antimicrobial activity against Acinetobacter baumannii ATCC 19606 at 53.9 uM after 18 hrs; conditions: ATCC 19606 = CIP 70.34 = JCM 6841; how it was run: as §1

| Compound | Activity (Acinetobacter baumannii [1]) | Activity (Klebsiella pneumoniae) | Activity (Cryptococcus neoformans) | Activity (Pseudomonas aeruginosa) | Activity (Candida albicans) | Activity (Staphylococcus aureus) | Activity (Escherichia coli) | Activity (Acinetobacter baumannii [2]) | Activity (Acinetobacter baumannii [3]) | Activity (Acinetobacter baumannii [4]) |
| --- | --- | --- | --- | --- | --- | --- | --- | --- | --- | --- |
| O=C(/C=C/c1ccc(O)cc1)OC[C@H]1O[C@@H](Oc2c(-c3ccc(O)c(O)c3)oc3cc(O)cc(O)c3c2=O)[C@H](O)[C@@H](O)[C@@H]1O | inactive | inactive | inactive | inactive | inactive | inactive | inactive | – | – | – |
| O=c1cc(-c2ccc(O)c(O)c2)oc2cc(O[C@@H]3O[C@H](CO)[C@@H](O)[C@H](O)[C@H]3O)cc(O)c12 | inactive | inactive | inactive | inactive | inactive | inactive | inactive | – | – | – |
| O=C(/C=C/c1ccc(O)cc1)O[C@H]1[C@H](O)[C@@H](O)[C@H](Oc2cc(O)c(O)c(C(=O)/C=C/c3ccc(O)cc3)c2)O[C@@H]1CO | inactive | inactive | inactive | inactive | inactive | inactive | inactive | – | – | – |
| O=C1c2c(O)cc(O)cc2O[C@H](c2ccc(O)c(O)c2)[C@H]1O | inactive | inactive | inactive | inactive | inactive | inactive | inactive | – | – | – |
| O=C(/C=C/c1ccc(O)cc1)OC[C@H]1O[C@@H](Oc2c(-c3ccc(O)cc3)oc3cc(O)cc(O)c3c2=O)[C@H](O)[C@@H](O)[C@@H]1O | inactive | inactive | inactive | inactive | inactive | inactive | inactive | – | – | – |
| O=C(/C=C/c1ccc(O)cc1)OC[C@H]1O[C@@H](Oc2cc3c(O)cc(O)cc3[o+]c2-c2ccc(O)c(O)c2)[C@H](O)[C@@H](O)[C@@H]1O | inactive | inactive | inactive | inactive | inactive | inactive | inactive | – | – | – |
| C[C@@H]1O[C@@H](OC[C@H]2O[C@@H](Oc3cc4c(O)cc(O)cc4[o+]c3-c3ccc(O)c(O)c3)[C@H](O)[C@@H](O)[C@@H]2O)[C@H](O)[C@H](O)[C@H]1O | – | inactive | inactive | inactive | inactive | inactive | inactive | Active | – | – |
| O=c1c(O[C@@H]2O[C@H](CO)[C@@H](O)[C@H](O)[C@H]2O)c(-c2ccc(O)c(O)c2)oc2cc(O)cc(O)c12 | inactive | inactive | inactive | inactive | inactive | inactive | inactive | – | – | – |
| O=C(O)[C@H]1O[C@@H](Oc2cc(O)c3c(=O)cc(-c4ccc(O)cc4)oc3c2)[C@H](O)[C@@H](O)[C@@H]1O | inactive | inactive | inactive | inactive | inactive | inactive | inactive | – | – | – |
| C[C@@H]1O[C@@H](OC[C@H]2O[C@@H](Oc3c(-c4ccc(O)c(O)c4)oc4cc(O)cc(O)c4c3=O)[C@H](O)[C@@H](O)[C@@H]2O)[C@H](O)[C@H](O)[C@H]1O | inactive | inactive | inactive | inactive | inactive | inactive | inactive | – | – | – |
| NC(CCCC(OC(=O)/C=C/c1ccc(O)cc1)C(=O)O)C(=O)O (stereo unspecified) | – | inactive | inactive | inactive | inactive | inactive | inactive | – | Active | – |
| C[C@@H]1O[C@@H](OC[C@H]2O[C@@H](Oc3c(-c4ccc(O)cc4)oc4cc(O)cc(O)c4c3=O)[C@H](O)[C@@H](O)[C@@H]2O)[C@H](O)[C@H](O)[C@H]1O | – | inactive | inactive | inactive | inactive | inactive | inactive | – | – | Active |
| O=c1c(O)c(-c2ccc(O)cc2)oc2cc(O)cc(O)c12 | inactive | inactive | inactive | inactive | inactive | inactive | inactive | – | – | – |
